These results are taken from ChEMBL document CHEMBL1153564 (Antimicrob Agents Chemother, 2008).

≈ marks a conversion by molar mass, not a printed value. Calls of active or inactive are those of the source. The rule behind the calls is not given here. Starred links: 1 amine or outer side, 2 acyl side, 3 side chain; linkers in the order of their positions; H or OH if unused. Positions of bridges follow the written chain, without caps; N, C: chain ends. Non-standard residues stand in square brackets, D forms with d. Residues, ends and D or L forms follow the SMILES beside them. *: point of attachment. pTerphenylCO(4''-OnC5H11) = CCCCCOc1ccc(-c2ccc(-c3ccc(C(=O)*)cc3)cc2)cc1; Orn(4R-OH,5R-OH) = O=C([C@H](C[C@@H](O)[C@@H](O)N[*:3])N[*:1])[*:2]; hTyr(3S-OH,4S-OH) = N[C@H](C(=O)O)[C@H](O)[C@@H](O)c1ccc(O)cc1; Pro(3S-OH,4S-Me) = C[C@H]1CN[C@H](C(=O)O)[C@H]1O; Hyp = O=C(O)[C@@H]1C[C@@H](O)CN1

The test system of series [1] is Nakaseomyces glabratus. The series is described as follows: Antifungal activity against Candida glabrata 513 infected in neutropenic ICR/Swiss mouse candidiasis model assessed as fungal count per kidney administered 2 hrs postinfection measured up to 48 hrs. The format is functional. The gist of the method:
(§1)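 Female ICR/Swiss mice (23–27 g) made neutropenic with cyclophosphamide s.c. (150 mg/kg day −4, 100 mg/kg day −1, 100 mg/kg day +2). Infected by tail vein with 0.1 ml inoculum (~6.1 log10 CFU/ml). Kidneys of untreated mice were homogenised and plated on SDA for 24 h at 35°C. Growth over 48 h is given as log10 CFU/kidney.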

Series [2] relates to Nakaseomyces glabratus. The series is described as follows: Antifungal activity against Candida glabrata 37661 infected in neutropenic ICR/Swiss mouse candidiasis model assessed as fungal count per kidney administered 2 hrs postinfection measured up to 48 hrs. Format: functional. The procedure, abridged: as §1
Series [3] concerns Candida albicans. The series is described as follows: Antifungal activity against Candida albicans 98-17 assessed as partial growth inhibition after 24 hrs by CLSI end point method. The format is functional. As to conditions: 98-17, 24 h. The procedure, abridged:
(§2)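 CLSI M27-A2 broth dilution. Two end points read against the drug-free control well: partial inhibition (CLSI end point) and complete inhibition. Run in duplicate on four separate occasions; value is the mean. Drug stock in DMSO, diluted in 0.9% NaCl.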

The subject of series [4] is Nakaseomyces glabratus. The series is described as follows: Antifungal activity against Candida glabrata 513 assessed as complete growth inhibition after 24 hrs by CLSI end point method. The format is functional. As to conditions: Nakaseomyces glabratus, 513, 24 h. The procedure, abridged:
(§3)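 Two end points were read against the drug-free control well: partial growth inhibition (the CLSI end point) and complete inhibition. Run in duplicate on four separate occasions; the value is the mean. Drug stock was made in DMSO and diluted in 0.9% NaCl.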

Series [5] deals with Nakaseomyces glabratus. Kind of series: Antifungal activity against Candida glabrata 37661 assessed as partial growth inhibition after 24 hrs by CLSI end point method. Format: functional. As to conditions: Nakaseomyces glabratus, 37661, 24 h. The gist of the method:
as §3

In series [6] the test system is Mus musculus. Kind of series: Cmax in serum of neutropenic ICR/Swiss mouse candidiasis model at 5 mg/kg, ip up to 4 hrs by reverse-phase high-pressure liquid chromatography. The format is ADME, organism-based. On the set-up: dose 5 mg/kg, route intraperitoneal. The settings on record: in vivo. The gist of the method:
(§4)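 Infected neutropenic ICR/Swiss mice given single ip doses (5, 20 or 80 mg/kg; 0.2 ml); serum from three isoflurane-anaesthetised mice at 1, 4, 8, 12, 24 and 48 h, stored at −80°C, assayed by reverse-phase HPLC with fluorescence detection, loratadine internal standard, linear 10–50,000 ng/ml. Noncompartmental analysis; half-life by nonlinear least squares.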

Series [7] deals with Nakaseomyces glabratus. The series is described as follows: Antifungal activity against Candida glabrata 513 infected in neutropenic ICR/Swiss mouse candidiasis model assessed as dose required for 1-log10 reduction in […] per kidney administered intraperitoneally every 24 hrs up to 4 days measured per 24 hrs. The format is functional. The gist of the method: (§5)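 Neutropenic mouse disseminated candidiasis, with i.p. therapy starting 2 h after i.v. infection. Five total doses of 0.078–20 mg/kg/24 h were given q24h for 4 days, three mice per dose. Kidney CFU were counted at the end and compared with untreated controls. The dose giving a 1 log10 CFU/kidney reduction was derived from the sigmoid Hill dose–effect model.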

The subject of series [8] is Candida albicans. The series is described as follows: Antifungal activity against Candida albicans K-1 infected in neutropenic ICR/Swiss mouse candidiasis model assessed as dose required to maintain […] of 3.90 +/- 0.15 log10CFU per kidney administered intraperitoneally once every 96 hrs measured per 96 hrs. The format is functional. The procedure, abridged:
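Neutropenic mice were infected iv with C. albicans K-1 2 h before therapy. Total doses of 1.25, 5, 20, 80 and 320 mg/kg/96 h were split into 1, 2, 4 or 6 ip doses (q96h, q48h, q24h, q16h), three mice per regimen. Effect is the log10 CFU/kidney relative to untreated controls at 96 h. Static and 1-log doses were taken from a Hill model fit.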

The nature of series [9]: Elimination half life in serum of neutropenic ICR/Swiss mouse candidiasis model at 5 mg/kg, ip by reverse-phase high-pressure liquid chromatography. The format is ADME, organism-based. On the set-up: dose 5 mg/kg, route intraperitoneal. The settings on record: read-out: beta t1/2 (converted). The procedure, abridged: as §4
Series [10] has as its system Nakaseomyces glabratus. Kind of series: Antifungal activity against Candida glabrata 570 assessed as complete growth inhibition after 24 hrs by CLSI end point method. Format: functional. The settings on record: Nakaseomyces glabratus, 570, 24 h. The gist of the method: as §3
In a further series the test system is Serum. The series is described as follows: Fraction unbound in Candida glabrata 5376-infected neutropenic ICR/Swiss mouse serum at 20 mg/kg, ip administered 2 hrs postinfection as single dose measured after 32 hrs. The format is ADME, organism-based. On the set-up: dose 20 mg/kg, route intraperitoneal. As to conditions: in vivo.
Series [11] relates to Nakaseomyces glabratus. Kind of series: Antifungal activity against Candida glabrata 5376 infected in neutropenic ICR/Swiss mouse candidiasis model assessed as dose required for 1-log10 reduction in […] per kidney administered intraperitoneally every 24 hrs up to 4 days measured per 24 hrs. Format: functional. The gist of the method: as §5
The test system of series [12] is Nakaseomyces glabratus. The series is described as follows: Antifungal activity against Candida glabrata 5376 assessed as complete growth inhibition after 24 hrs by CLSI end point method. The format is functional. The settings on record: Nakaseomyces glabratus, 5376, 24 h. The procedure, abridged: as §3
Series [13] can be described thus: Steady state AUC in human at 100 mg/day. The format is ADME, organism-based. As to conditions: in vivo.
For series [14], the system named is Candida albicans. The series is described as follows: Antifungal activity against Candida albicans K-1 infected in neutropenic ICR/Swiss mouse candidiasis model assessed as reduction of […] in kidney at 20 mg/kg, ip administered 2 hrs postinfection as single dose measured after 96 hrs post dosing by time-kill assay. Format: functional, organism-based. On the set-up: dose 20 mg/kg. The gist of the method: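 Single ip dose (20, 5 or 1.25 mg/kg) given 2 h after iv infection of neutropenic mice with K-1. Three treated and three control mice were sampled at intervals over 96 h for kidney CFU. PAFE is the time for treated burden to rise 1 log10 after serum levels fall below MIC, minus the same time in controls. Free drug was taken as 1%.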

The nature of series [15]: AUC (0 to infinity) in serum of neutropenic ICR/Swiss mouse candidiasis model at 20 mg/kg, ip by reverse-phase high-pressure liquid chromatography. On the set-up: time infinity, dose 20 mg/kg, route intraperitoneal. Format: ADME, organism-based. The gist of the method: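 Single ip dose in 0.2 ml to infected neutropenic mice. Serum from groups of three isoflurane-anaesthetised mice at 1, 4, 8, 12, 24 and 48 h, stored −80°C. Drug measured by reverse-phase HPLC with fluorescence detection against loratadine internal standard (calibration 10–50,000 ng/ml). Noncompartmental analysis; AUC by trapezoidal rule.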

For series [16], the system named is Nakaseomyces glabratus. The series is described as follows: Antifungal activity against Candida glabrata 5376 infected in neutropenic ICR/Swiss mouse candidiasis model assessed as reduction of […] in kidney at 20 mg/kg, ip administered 2 hrs postinfection as single dose measured after 96 hrs post dosing by time-kill assay. On the set-up: dose 20 mg/kg. The format is functional, organism-based. The procedure, abridged:
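Neutropenic mice were infected i.v. and 2 h later given a single i.p. dose (1.25, 5 or 20 mg/kg). Groups of three treated and three control mice were killed at intervals over 96 h, and kidney CFU were counted on SDA (limit 100 CFU/ml). The post-antifungal effect is t − c: the time for a 1 log10 CFU/kidney increase once serum levels fall below the MIC in treated mice, minus the same time in controls.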

The test system of series [17] is Nakaseomyces glabratus. Kind of series: Antifungal activity against Candida glabrata 5376 infected in neutropenic ICR/Swiss mouse candidiasis model assessed as […] burden per kidney administered intraperitoneally every 24 hrs up to 4 days measured per 96 hrs. Format: functional. The settings on record: Nakaseomyces glabratus, 5376, Kidney, ip. The procedure, abridged: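 Neutropenic ICR/Swiss mice infected i.v. with the strain; therapy began 2 h later. Total doses of 1.25–320 mg/kg/96 h were given i.p. as 1, 2, 4 or 6 doses (q96h, q48h, q24h, q16h), three mice per regimen. Kidney CFU were counted after 4 days. Effect is the change from untreated controls at the end of therapy.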

For series [18], the system named is Candida albicans. The series is described as follows: Antifungal activity against Candida albicans 580 assessed as complete growth inhibition after 24 hrs by CLSI end point method. The format is functional. The settings on record: Candida albicans, 580, 24 h. The gist of the method: as §2
The test system of series [19] is Mus musculus. Kind of series: Cmax in serum of neutropenic ICR/Swiss mouse candidiasis model at 80 mg/kg, ip up to 4 hrs by reverse-phase high-pressure liquid chromatography. Format: ADME, organism-based. On the set-up: dose 80 mg/kg, route intraperitoneal. The settings on record: in vivo. The procedure, abridged: as §4

The term MIC denotes the lowest concentration that inhibits growth of the organism. A word on the Cmax: it is the highest concentration seen after dosing. By AUC is commonly meant the area under the concentration-time curve, a measure of exposure. A higher AUC goes with high exposure. Usually AUC(0-inf) stands for the area under the concentration-time curve extrapolated to infinity. A high value points to more exposure. For orientation: ED50 means the dose at which the effect has come halfway, by size or by number of responders. On to `CCCCCOc1ccc(-c2ccc(-c3ccc(C(=O)N[C@H]4C[C@@H](O)[C@@H](O)NC(=O)[C@@H]5[C@@H](O)[C@@H](C)CN5C(=O)[C@H]([C@@H](C)O)NC(=O)[C@H]([C@H](O)[C@@H](O)c5ccc(O)cc5)NC(=O)[C@@H]5C[C@@H](O)CN5C(=O)[C@H]([C@@H](C)O)NC4=O)cc3)cc2)cc1` [ANIDULAFUNGIN] ({pTerphenylCO(4''-OnC5H11)}-[Orn(4R-OH,5R-OH)]T[Hyp][hTyr(3S-OH,4S-OH)]T[Pro(3S-OH,4S-Me)]; lactam 1-C), for which the log10cfu with Nakaseomyces glabratus [1] came out at 2.43; with Nakaseomyces glabratus [2], 0.96. In addition, the MIC is 0.03 µg/mL (≈ 0.0263 µM) in the series with Candida albicans [3]; 0.12 µg/mL (≈ 0.105 µM) with Nakaseomyces glabratus [4]; 2 µg/mL (≈ 1.75 µM) with Nakaseomyces glabratus [5]; 0.12 µg/mL (≈ 0.105 µM) in the series on Nakaseomyces glabratus [10]; 0.06 µg/mL (≈ 0.0526 µM) with Nakaseomyces glabratus [12]; 0.03 µg/mL (≈ 0.0263 µM) with Candida albicans [18]. Besides, the Cmax was determined as 4300 ng/mL with Mus musculus [6] and 60000 ng/mL in the series on Mus musculus [19]. Further, the figures for the Activity in the series on Nakaseomyces glabratus [7], with Candida albicans [8] and in the series with Nakaseomyces glabratus [11] were 4.13 mg/kg, 3.07 mg/kg and 7.5 mg/kg, respectively. Also, in series [9], the half-life is 14.8 h. In the series on Serum, this compound registered a Fu of 1%. For the same compound, the AUC in series [13] amounted to 112 µg·h/mL. For the same compound, the result in the series with Candida albicans [14] and in the series with Nakaseomyces glabratus [16] was Active. The same compound showed an AUC(0-inf) in series [15] of 382 µg·h/mL. Moreover, in the series with Nakaseomyces glabratus [17], the ED50 came to 15.9 mg/kg.
